Measurements as given in ChEMBL document CHEMBL3351942, “Rexinoids isolated from Sophora tonkinensis with a gene expression profile distinct from the synthetic rexinoid bexarotene” (J Nat Prod, 2014).
Calls of active or inactive are those of the source. The calls are words filed in the database; no cut-off is given here.

Columns and labels:
[1] = target: T1, Peroxisome proliferator-activated receptor delta (Mus musculus) (UniProt P35396); assay: Activation of PPARdelta in mouse C2C12 cells assessed as induction of ANGPTL4 mRNA expression at 10 uM after 24 hrs in presence of GW501516 by quantitative RT-PCR analysis; assay type: cell-based
T1 sequence (whole entry): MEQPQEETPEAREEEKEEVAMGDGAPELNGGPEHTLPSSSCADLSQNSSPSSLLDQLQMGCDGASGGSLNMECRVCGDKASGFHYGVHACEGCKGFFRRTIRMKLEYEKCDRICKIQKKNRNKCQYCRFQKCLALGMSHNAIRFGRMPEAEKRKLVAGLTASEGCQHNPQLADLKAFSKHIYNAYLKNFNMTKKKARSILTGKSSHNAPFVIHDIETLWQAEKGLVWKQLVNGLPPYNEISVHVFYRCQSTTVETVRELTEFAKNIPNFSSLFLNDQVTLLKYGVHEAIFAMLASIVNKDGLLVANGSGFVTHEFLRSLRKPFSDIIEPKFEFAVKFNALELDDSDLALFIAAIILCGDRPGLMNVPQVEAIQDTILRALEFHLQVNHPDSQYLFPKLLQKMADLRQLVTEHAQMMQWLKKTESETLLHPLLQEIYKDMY
Procedure, shortened: (§1)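 Differentiated C2C12 myotubes (2% horse serum, 5 days) exposed 24 h with or without PPARδ agonist GW501516 (1 μM). mRNA quantified by SYBR green real-time RT-PCR, normalized to β-actin by delta-delta Ct, and expressed as fold induction vs vehicle; means ± SD of four determinants from one of two independent experiments; one-way ANOVA with Bonferroni.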

Homo sapiens = species: Homo sapiens; assay: Activation of RXR/VDR heterodimer in human hepatoma cells assessed as increase in CYP24A1 mRNA level at 10 uM in presence of VDR agonist calcitriol by quantitative RT-PCR analysis; assay type: cell-based
Procedure, shortened: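 HLE hepatoma cells treated 24 h with or without VD3 (0.1 μM); CYP24A1 mRNA by SYBR green qRT-PCR normalized to β-actin (delta-delta Ct), fold over vehicle; means ± SD of three determinants, representative of three experiments.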

C2C12 = assay: Induction of HMOX-1 mRNA level in mouse C2C12 cells at 10 uM after 24 hrs by quantitative RT-PCR analysis; assay type: functional, cell-based
Procedure, shortened: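 C2C12 myoblasts were differentiated in 2% horse serum, with medium changed every other day for 5 days. The myotubes were then exposed to compound at 10 μM for 24 h. mRNA was measured by SYBR green qRT-PCR from 0.5 μg total RNA, normalized to β-actin (ΔΔCt), and expressed as fold of vehicle. Four determinants, representative of two experiments.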

[2] = target: T2, Retinoic acid receptor RXR-alpha (Homo sapiens) (UniProt P19793); assay: (§2) Agonist activity at human RXR-alpha expressed in HEK293 cells coexpressing with pCMX-beta-gal after 24 to 48 hrs by luciferase reporter gene assay; assay type: cell-based
T2 sequence (whole entry): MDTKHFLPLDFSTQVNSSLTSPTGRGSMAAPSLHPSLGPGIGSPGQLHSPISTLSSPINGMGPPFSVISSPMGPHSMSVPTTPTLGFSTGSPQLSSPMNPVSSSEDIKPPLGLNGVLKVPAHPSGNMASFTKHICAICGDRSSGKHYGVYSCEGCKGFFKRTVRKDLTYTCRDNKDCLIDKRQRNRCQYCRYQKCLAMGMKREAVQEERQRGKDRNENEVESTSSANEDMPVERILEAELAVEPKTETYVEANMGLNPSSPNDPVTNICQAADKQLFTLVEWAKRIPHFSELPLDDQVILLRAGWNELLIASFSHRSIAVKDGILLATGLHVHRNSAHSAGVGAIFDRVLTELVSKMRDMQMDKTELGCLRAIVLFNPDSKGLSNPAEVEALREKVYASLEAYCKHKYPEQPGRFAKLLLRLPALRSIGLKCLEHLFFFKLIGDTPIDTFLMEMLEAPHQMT
Procedure, shortened: (§3)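 HEK293 cells transfected by calcium phosphate with 60 ng pCMX-hRXR-α, 150 ng CRBPII-tk-Luc and 30 ng pCMX-β-gal plus carrier pUC18 (600 ng DNA per well). After 8 h the cells were washed and exposed to compound in medium with 10% FBS for 24−48 h. Luciferase was normalized to β-galactosidase. Triplicate or quadruplicate; representative of three independent experiments; EC50 from dose-response.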

[3] = target: T3, Retinoic acid receptor RXR-alpha (Homo sapiens, UniProt P19793); assay: as §2; assay type: cell-based; procedure, shortened: as §3
T3 sequence (P19793 whole entry): T2 sequence (whole entry)

[4] = target: T1, Peroxisome proliferator-activated receptor delta (Mus musculus); assay: Activation of PPARdelta in mouse C2C12 cells assessed as induction of ANGPTL4 mRNA expression at 10 uM after 24 hrs by quantitative RT-PCR analysis; assay type: cell-based; procedure, shortened: as §1
[5] = target: T1, Peroxisome proliferator-activated receptor delta (Mus musculus); assay: Activation of PPARdelta in mouse C2C12 cells assessed as induction of CPT1A mRNA expression at 10 uM after 24 hrs by quantitative RT-PCR analysis; assay type: cell-based; procedure, shortened: as §1
F9 = assay: Activation of RAR/RXR heterodimer in mouse F9 cells assessed as increase in CYP26A1 mRNA level at 10 uM by quantitative RT-PCR analysis in presence of atRA; assay type: cell-based
Procedure, shortened: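 F9 teratocarcinoma cells on 0.2% gelatin-coated dishes in DMEM/10% FBS; 24 h exposure with or without atRA (0.1 μM). CYP26A1 mRNA by qRT-PCR normalized to β-actin, fold vs vehicle; means ± SD of three determinants, one of three experiments; ANOVA/Bonferroni.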

[6] = Activation of LXR in mouse C2C12 cells assessed as induction of ApoE mRNA expression at 10 uM after 24 hrs in presence of T0901317 by quantitative RT-PCR analysis; assay type: cell-based
Procedure, shortened: (§4)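 C2C12 myoblasts grown in DMEM/10% FBS, differentiated at confluence in 2% horse serum, medium changed every other day for 5 days; myotubes treated 24 h with or without T0901317 (1 μM). Total RNA, DNase-treated, oligo(dT) RT from 0.5 μg, SYBR green qPCR; normalized to β-actin (delta-delta Ct), fold over vehicle; mean ± SD of four determinants, one of two experiments.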

[7] = target: T2, Retinoic acid receptor RXR-alpha (Homo sapiens); assay: Binding affinity to RXRalpha (unknown origin) by receptor-SRC1 cofactor complex formation assay
Procedure, shortened: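 Ligand-dependent binding of RXR isotype to coactivator SRC-1 in an NR cofactor kit, detected with HRP-conjugated anti-RXR antibody at OD450. The full agonist CD3254 defined 100% and vehicle 0%. Efficacy was taken as maximum B/Bmax% and potency as EC50.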

[8] = Activation of LXR in mouse C2C12 cells assessed as induction of ABCA1 mRNA expression at 10 uM after 24 hrs by quantitative RT-PCR analysis; assay type: cell-based; procedure, shortened: as §4
[9] = Activation of LXR in mouse C2C12 cells assessed as induction of FAS mRNA expression at 10 uM after 24 hrs in presence of T0901317 by quantitative RT-PCR analysis; assay type: cell-based; procedure, shortened: as §4

Activity [1]: Active
Activity [2]: Dose-dependent effect
EC50 [3]: 770 nM
Activity [4]: Active
Activity [5]: Active
Activity [7]: inactive
Structure (SMILES): CC(C)=CCc1cc([C@@H]2CC(=O)c3ccc(O)c(CC=C(C)C)c3O2)cc2c1OC(C(C)(C)O)C2 (some centres not stated)
Activity (Homo sapiens): inactive
Activity (C2C12): Active
Activity (F9): Active
Activity [6]: Active
Activity [8]: Active
Activity [9]: inactive
